From ChEMBL document CHEMBL2093137, “WHO-TDR NTD Screening”
Converted amounts (≈) assume the structure as drawn.

Tests used:
[1] = WHO-TDR: Cytotoxicity; assay type: toxicity, cell-based; conditions: human, MRC5 cells
[2] = test system: Plasmodium falciparum K1; experiment: WHO-TDR: Malaria; assay type: functional, organism-based, Homo sapiens; conditions: Erythrocyte
Method in brief: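 This whole-organism screen covered 10,000 drug-likeness-filtered and reactive-group-filtered compounds from Life Chemicals. The target was the Plasmodium falciparum K1 strain in human red blood cells, and the readout was antiplasmodial IC50.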

[3] = test system: Trypanosoma cruzi; experiment: WHO-TDR: Chagas disease; assay type: functional, organism-based, Homo sapiens; conditions: MRC5
Method in brief: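 Following previously published standard procedures, with a reference drug as positive control, a whole-organism assay was run on Trypanosoma cruzi Tulahuen CL2 beta-galactosidase strain amastigotes inside MRC-5SV2 human lung fibroblast host cells. The 10,000 compounds tested formed a diverse Life Chemicals library filtered for drug-likeness and reactive groups. Results are expressed as IC50 for antiparasitic potency.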

[4] = test system: Trypanosoma brucei brucei; experiment: WHO-TDR: Human African Trypanosomiasis (HAT); assay type: functional, organism-based; conditions: Squib-427
Method in brief: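 Screening used a 10,000-compound diverse library supplied by Life Chemicals and filtered for drug-likeness and reactive groups. Whole bloodstream-form parasites of Trypanosoma brucei Squib 427 strain were assayed according to previously published standard procedures, with reference drugs as positive controls. The reported measure is IC50, reflecting antiparasitic potency.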

[5] = test system: Leishmania infantum; experiment: WHO-TDR: Leishmaniasis; assay type: functional, organism-based, Mus musculus; conditions: Macrophage
Method in brief: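 The screened collection came from Life Chemicals: 10,000 diverse compounds selected after filtering for drug-likeness and reactive groups. Each was tested in a whole-organism assay against Leishmania infantum MHOM/MA(BE)/67 amastigotes inside murine peritoneal macrophages, using previously published standard procedures and a reference drug as positive control. Results are IC50 values for antiparasitic potency.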

[6] = test system: Onchocerca ochengi; experiment: WHO-TDR: Onchocerciasis; assay type: functional; design: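 at 12.5 µM on microfilariae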
Method in brief: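 Onchocerca ochengi or Onchocerca lienalis, animal pathogens used as surrogates for the human parasite, were screened as whole microfilariae against a 10,000-compound diverse library from Life Chemicals. The reported measures of activity are percent inhibition and IC50.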

[7] = test system: Brugia malayi; experiment: WHO-TDR: Lymphatic Filariasis; assay type: functional; design: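 tested at 10 µM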
Method in brief: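 Percent inhibition and IC50 describe activity against Brugia malayi microfilariae in a whole-organism screen. The screen used previously published standard procedures with reference drugs as positive controls. Compounds came from a diverse Life Chemicals library of 10,000, filtered for drug-likeness and reactive groups.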

IC50 [2] [mg/L] | IC50 [4] [mg/L] | IC50 [5] [mg/L] | SMILES | IC50 [1] [mg/L] | IC50 [3] [mg/L] | % Inhibition [6] [%] | % Inhibition [7] [%]
> 12.7 | 4.22 (≈ 9.95 µM) | > 12.7 | COc1ccc(-c2cn3c(CCC(=O)Nc4ccccc4SC)csc3n2)cc1 | > 12.7 | 5.77 (≈ 13.6 µM) | 100 | 20
> 12.5 | > 12.5 | > 12.5 | Cc1nc2sc(C)c(C)n2c(=O)c1NC(=O)CC(c1ccccc1)c1ccccc1 | > 12.5 | > 12.5 | 100 | 0
> 12 | > 12 | > 12 | CCOCC(=O)Nc1ccc(-c2nnc(N(C)c3ccc(OC)cc3)s2)cc1 | > 12 | > 12 | 100 | 0
> 10.6 | > 10.6 | > 10.6 | COc1ccc(-c2cn3c(C(=O)Nc4cc(C)on4)csc3n2)cc1 | > 10.6 | > 10.6 | 100 | 0
4.41 (≈ 10.2 µM) | 4.11 (≈ 9.49 µM) | 4.21 (≈ 9.71 µM) | COc1ccc(-c2cn3c(C(=O)Nc4ccc(OC(F)(F)F)cc4)csc3n2)cc1 | 1.79 (≈ 4.14 µM) | 3.69 (≈ 8.5 µM) | 100 | 0
> 10.5 | > 10.5 | > 10.5 | Cc1nc2scc(-c3cccc(NS(C)(=O)=O)c3)n2c(=O)c1C | > 10.5 | > 10.5 | 100 | 0
> 12.3 | > 12.3 | > 12.3 | O=C(CCc1csc(NC(=O)c2ccco2)n1)NCCc1c[nH]c2ccccc12 | 3.18 (≈ 7.78 µM) | 5.75 (≈ 14.1 µM) | 100 | 0
> 12.5 | > 12.5 | 8.54 (≈ 20.4 µM) | COc1ccc(OC)c(Nc2nc(CC(=O)NCc3ccccc3Cl)cs2)c1 | 2.13 (≈ 5.1 µM) | 3.77 (≈ 9.02 µM) | 100 | 20
> 13.1 | 5 (≈ 11.4 µM) | > 13.1 | Cc1cc(=O)[nH]c(-n2nc(C)c(CCC(=O)Nc3ccc(F)c(C(F)(F)F)c3)c2C)n1 | > 13.1 | 4.25 (≈ 9.73 µM) | 100 | 20
> 12.4 | > 12.4 | > 12.4 | COc1ccccc1CNC(=O)CCc1csc(NC(=O)c2ccc(F)cc2)n1 | > 12.4 | > 12.4 | 100 | 0
> 13.5 | > 13.5 | 6.97 (≈ 15.5 µM) | COc1cccc(-c2cn3c(C(=O)N4CCN(c5ccccc5OC)CC4)csc3n2)c1 | 2.13 (≈ 4.76 µM) | 6.97 (≈ 15.5 µM) | 100 | 0
> 12.4 | > 12.4 | 0.843 (≈ 2.04 µM) | Cc1cccc2sc(NC(=O)CCc3csc(NC(=O)c4ccco4)n3)nc12 | > 12.4 | > 12.4 | 100 | 0
> 11.3 | 3.11 (≈ 8.23 µM) | 5.86 (≈ 15.5 µM) | COc1ccc(-c2cn3c(C(=O)Nc4cc(C)ccc4C)csc3n2)cc1 | > 11.3 | > 11.3 | 100 | 0
> 12.9 | > 12.9 | 0.418 (≈ 0.971 µM) | Cc1noc(C)c1S(=O)(=O)Nc1cccc(-c2csc3nc(C)c(C)c(=O)n23)c1 | > 12.9 | > 12.9 | 0 | 0
> 12.6 | > 12.6 | > 12.6 | CCSc1nnc(NC(=O)c2cc(=O)c(OCc3ccc(F)cc3)cn2C)s1 | > 12.6 | > 12.6 | 100 | 0

More lines, now with the values behind:

SMILES | IC50 [2] [mg/L] | IC50 [4] [mg/L] | IC50 [5] [mg/L] | IC50 [1] [mg/L] | IC50 [3] [mg/L] | % Inhibition [6] [%] | % Inhibition [7] [%]
O=C(Cc1csc(Nc2cccc(Cl)c2)n1)N1CCN(C(=O)c2ccco2)CC1 | > 12.9 | 4.46 (≈ 10.3 µM) | 6.7 (≈ 15.5 µM) | 3.98 (≈ 9.24 µM) | 4.55 (≈ 10.6 µM) | 100 | 20
O=S(=O)(c1cccc(Cl)c1)N1CCN(c2ccc(Nc3ccncc3)nn2)CC1 | 5.77 (≈ 13.4 µM) | 4.24 (≈ 9.83 µM) | > 12.9 | 12.9 (≈ 30 µM) | 3.98 (≈ 9.24 µM) | 100 | 0
CCC(Sc1ccc(NC(=O)c2cccc(F)c2)nn1)C(=O)OC (configuration not stated) | > 10.5 | > 10.5 | > 10.5 | 9.15 (≈ 26.2 µM) | > 10.5 | 100 | 0
O=C(Cc1csc(Nc2ccc(F)cc2)n1)N1CCN(c2ncccn2)CC1 | > 12 | > 12 | > 12 | > 12 | 5.13 (≈ 12.9 µM) | 100 | 20
CC(C)c1ccc(Nc2ncnc3[nH]ncc23)cc1 | > 7.6 | > 7.6 | 5.18 (≈ 20.4 µM) | > 7.6 | 4.44 (≈ 17.5 µM) | 100 | 0
O=C(Cc1csc(Nc2ccc(OC(F)(F)F)cc2)n1)NCC1CCCO1 (configuration not stated) | > 12 | > 12 | > 12 | > 12 | 5.45 (≈ 13.6 µM) | 100 | 20
CCCCOc1ccc(C(=O)N2CCN(c3ccc(Nc4cccnc4)nn3)CC2)cc1 | 1.69 (≈ 3.91 µM) | 11.9 (≈ 27.5 µM) | 0.42 (≈ 0.971 µM) | > 13 | 3.45 (≈ 7.98 µM) | 100 | 0
FC(F)(F)c1ccc(Nc2ncnc3[nH]ncc23)cc1 | > 8.38 | 3.19 (≈ 11.4 µM) | > 8.38 | > 8.38 | 2.72 (≈ 9.73 µM) | 100 | 0
COc1cc(NCCNC(=O)C(C)C)nc(OC)n1 | > 8.05 | > 8.05 | 0.261 (≈ 0.973 µM) | > 8.05 | > 8.05 | 0 | 0
CCCCOc1ccc(C(=O)N2CCN(c3cc(OC)nc(OC)n3)CC2)cc1 | > 12 | > 12 | > 12 | > 12 | > 12 | 100 | 0
CCOC(=O)N1CCN(C(=O)Nc2nc(CC(=O)Nc3nc4ccccc4s3)cs2)CC1 | > 14.2 | > 14.2 | > 14.2 | > 14.2 | > 14.2 | 100 | 20
